Assay outcomes deposited in PubChem BioAssay by Johns Hopkins Ion Channel Center.
KCNQ1 inh: inhibitors of human KCNQ1 channel, primary screen, cell-based, thallium flux, high-throughput; 310,000 compounds, 1.3% hits; CHO-K1 KCNQ1, FluxOR thallium flux fluorescence; active compounds read high; B-score at 10 µM; AID 2642, 2010; Potassium voltage-gated channel subfamily KQT member 1 (Homo sapiens), P51787;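 active = compounds whose thallium flux B-score, printed positive for inhibition, exceeds three library SD while starting fluorescence stays within three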;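 also: channel opened by potassium depolarization with thallium stimulus after 20 min compound exposure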
Target sequence (P51787 whole entry, looked up): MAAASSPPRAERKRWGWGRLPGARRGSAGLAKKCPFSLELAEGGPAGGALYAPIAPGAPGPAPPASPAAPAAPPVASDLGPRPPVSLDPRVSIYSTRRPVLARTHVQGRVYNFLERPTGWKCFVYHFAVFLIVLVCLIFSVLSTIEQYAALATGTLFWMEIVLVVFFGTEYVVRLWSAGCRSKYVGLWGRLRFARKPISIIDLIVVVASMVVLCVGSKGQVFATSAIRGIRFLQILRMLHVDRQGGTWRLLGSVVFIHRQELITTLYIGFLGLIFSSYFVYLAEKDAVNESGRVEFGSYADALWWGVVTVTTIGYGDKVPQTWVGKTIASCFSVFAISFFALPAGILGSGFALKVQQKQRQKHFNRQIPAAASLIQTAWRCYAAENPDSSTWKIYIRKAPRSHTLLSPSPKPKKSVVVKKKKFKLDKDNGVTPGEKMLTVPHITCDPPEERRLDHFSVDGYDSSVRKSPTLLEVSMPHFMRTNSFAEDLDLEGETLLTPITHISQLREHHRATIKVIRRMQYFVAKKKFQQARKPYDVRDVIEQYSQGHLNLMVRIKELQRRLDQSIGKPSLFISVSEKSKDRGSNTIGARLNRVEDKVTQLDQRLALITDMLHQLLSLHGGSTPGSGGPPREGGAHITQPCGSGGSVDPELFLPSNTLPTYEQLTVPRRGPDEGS
hERG protect: hERG rescue from dofetilide block, primary screen, cell-based, CHO-hERG, FluxOR thallium flux, dofetilide IC70; activation (rescue from dofetilide block), less the hit threshold, % at 10 µM; Voltage-gated inwardly rectifying potassium channel KCNH2 (Homo sapiens), Q12809; 310,000 compounds, 0.51% hits; dofetilide IC70 present;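 active = activation above the mean of controls blocked by dofetilide plus 5 SD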;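 also: thallium influx through hERG after potassium depolarization seen as dye fluorescence rise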
KCNK3 inh: human KCNK3 channel inhibitors, primary screen, CHO cells, FluxOR thallium flux, B-score; 340,000 compounds, 0.84% hits; B-score at 10 µM; FluxOR fluorescence; active compounds read low; Potassium channel subfamily K member 3 (Homo sapiens), O14649;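 active = B-score under library mean minus 4 SD, starting fluorescence ratio at most library mean plus 5 SD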;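 also: more negative B-score means stronger inhibition of thallium flux through KCNK3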
KCNQ1 act: potentiators or activators of KCNQ1 channel, primary screen, cell-based, thallium flux, high-throughput | B-score at 10 µM | 310,000 compounds, 0.35% hits | CHO-K1 KCNQ1, thallium flux FluxOR fluorescence; active compounds read high;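 active = fluorescence ratio B-score, a plate-corrected score, at least three library SD, with initial intensity B-score within 5 SD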
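Assay system: stable KCNQ1 CHO-K1 line; medium: assay buffer, equal DMSO in all wells; timing: 90 min dye loading and 20 min compound exposure, both at room temperature; technique: kinetic FluxOR thallium fluorescence, 10-s 1-Hz baseline, 110-s post-stimulus read; read-out basis: B score of baseline-normalized fluorescence ratio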
KCNK9 block: KCNK9 potassium channel inhibitors, primary screen, HEK293 cells, thallium flux; B-score at 10 µM; FluxOR thallium flux fluorescence; active compounds read low; Potassium channel subfamily K member 9 (Homo sapiens), Q9NPC2; 310,000 compounds, 1.2% hits;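 active = ratio B-score over 3 SD below the library mean, with starting fluorescence within 5 SD of its mean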;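 also: negative B-score means less thallium flux so channel inhibition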
KCNK9 inh conf: KCNK9 potassium channel inhibitors, confirmation, HEK293 cells, thallium flux, duplicate; 4,900 compounds, 43% hits; FluxOR thallium flux fluorescence; shares compounds with KCNK9 block; inhibition, % at 10 µM;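 active = thallium signal inhibited by more than 5 SD of the compound-free buffer control wells, on both duplicate plates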;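 also: 0% = assay buffer control wells without compound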
Kir2-1 spec: mouse Kir2.1 channel inhibition, confirmation, selectivity assay for KCNK9 modulator project, cell-based, HEK293, thallium flux | 4,900 compounds, 4% hits | inhibition, % at 10 µM | Kir2.1 cells, FluxOR thallium flux fluorescence | AID 492993, 2010 | shares compounds with KCNK9 block;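 active = thallium signal drop more than 5 SD beyond the mean of the no-compound control wells, seen in both duplicate plates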;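 also: signal is fluorescence rise after thallium addition divided by baseline fluorescence; plate controls were assay buffer only for no effect and full block by chlorpromazine control for full effect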
HEK293 Tl ctr: thallium flux in non-induced HEK293 cells, confirmation, counter-screen for KCNK9 inhibitor project, cell-based, second counter screen, non-induced KCNK9-HEK293; shares compounds with KCNK9 block; FluxOR thallium flux; inhibition, % at 10 µM; 4,900 compounds, 40% hits;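 active = thallium signal drop beyond 5 SD of the untreated control mean, on both duplicate plates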;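 also: plate controls were buffer only IC0 wells for no effect and SID17386958 at its maximal inhibitory level for full effect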
An asterisk follows results filed as active; i = inactive; nt = no result given. Rows were chosen to be rich in hits. Some 3.1% of all compounds tested hit in one or more screens of this group.

SMILES	KCNQ1 inh	hERG protect	KCNK3 inh	KCNQ1 act	KCNK9 block	KCNK9 inh conf	Kir2-1 spec	HEK293 Tl ctr
Cc1ccc(NC(=O)N(Cc2cccnc2)Cc2ccco2)cc1C	i	-16	i	i	i	nt	nt	nt
CC(=O)c1cnn(-c2nc3c(C)cccc3s2)c1C	i	-8	i	i	i	i	i	i
Cc1cc(NC(=O)C(C)SCC(=O)Nc2ccccc2C(C)(C)C)no1 (centres undefined)	i	-13	i	i	i	nt	nt	nt
C=Cc1ncc(OC)c2c1[nH]c1ccccc12	i	-7	i	i	i	nt	nt	nt
CCCCn1c(N)c(N(Cc2ccccc2)C(=O)COc2ccccc2F)c(=O)[nH]c1=O	nt	nt	i	nt	nt	nt	nt	nt
CC(=O)c1c(C)nc2ccc(Br)cc2c1-c1ccccc1	i	-14	i	i	i	nt	nt	nt
c1ccc(Cn2nnc(CNc3ccccc3)c2-c2c(CNc3ccccc3)nnn2Cc2ccccc2)cc1	i	-7	i	i	-17*	64%*	i	36%*
COc1cc(CN2CCN(CC3CC3)CC2CCO)cc(OC)c1 (centres undefined)	i	1	i	i	i	nt	nt	nt
CCCOc1ccc(C(=O)NNC(=S)NC(=O)c2cc(-c3ccc(Cl)cc3)nc3ccccc23)cc1	i	-10	i	i	i	nt	nt	nt
COc1cc(Br)ccc1C1CC(=O)C(C)C(c2ccc(Br)cc2OC)N1 (centres undefined)	i	-3	i	i	i	nt	nt	nt
COc1ccc(C(=O)N/N=C(/C)c2cccc(NC(=O)c3ccccc3F)c2)cc1	i	-11	i	i	i	nt	nt	nt
CCCNC(=S)N1CCN(C(c2ccccc2)c2ccccc2)CC1	i	-8	i	i	i	nt	nt	nt
CCCSc1nc(=S)n(Cc2ccccc2)c(C)c1C(C)=O	i	-5	i	i	-13*	66%*	i	i
CCOC(=O)c1cccc(NC(=O)Nc2ccc3c(c2)C(=O)OC3)c1	i	-3	i	i	i	nt	nt	nt
COc1cc(C(=O)OCC(=O)N2CCC(Cc3ccccc3)CC2)cc(OC)c1OC	i	-6	i	i	i	i	i	i
N#Cc1ccccc1NC(=O)c1ccc2c(c1)OCCO2	i	-7	i	i	i	nt	nt	nt
CCOC(=O)c1c(-c2ccccc2)csc1NC(=O)CCN1C(=O)c2ccccc2C1=O	i	-14	i	i	i	nt	nt	nt
O=c1ccc2cc3c4c(c2o1)CCCN4CCC3	i	-48	i	i	i	nt	nt	nt
CC1CCC(C(C)C)C(OC(=O)Cn2c(-c3ccccc3)[n+](C)c3ccccc32)C1 (centres undefined)	i	-25	i	i	-8.8*	64%*	74%*	i
O=C1C(=O)c2c(C(=O)c3ccccc3)coc2-c2ccccc21	7*	-33	i	i	-15*	60%*	i	38%*
Cc1ccc(OCC(=O)NC(=S)Nc2ccccn2)c(Br)c1	i	0	i	i	i	nt	nt	nt
CN(c1ccccc1)S(=O)(=O)c1cccc(NC(=O)CSc2ncc(C(F)(F)F)cc2Cl)c1	7*	-4	i	i	-8.9*	42%*	i	30%*
